Source: PMC11022931 (Blood, 2022)

Experiments:
mouse platelets [1] = assay: i[VREY]4-biot binding to mouse platelets, flow cytometry; format: cell-based
[2] = i[VREY]4 pharmacokinetics, plasma ELISA; format: in vivo, C57BL/6J mice; conditions: C57BL/6J, mouse, ip, 75 ug
Summary of the method: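 Biotinylated test compound (75 µg) was injected i.p. into mice. Plasma levels of the biotinylated peptide were measured by ELISA at several time points after injection. Data are means ± SD.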

CXCR4 = CXCR4 internalization on human platelets, flow cytometry; format: cell-based; conditions: CXCL12 0.1 µg/mL, i[VREY]4 5 µM
Summary of the method: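 Human blood diluted 1:1 with PBS and treated with recombinant CXCL12 (0.1 µg/mL), collagen (1 µg/mL) and test compound (5 µM). Platelet-surface CXCR4 was stained with anti-CXCR4 clone 12G5 and measured by flow cytometry. Data are means ± SD of independent experiments, analysed by one-way ANOVA with Tukey's multiple comparison test.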

human platelets [3] = assay: Multiple electrode aggregometry; format: cell-based; conditions: MEA, human blood; for effect on platelet aggregation induced by human plaque homogenate: plaque 833 µg/mL, AMD3465 100 nM, i[VREY]4 5 µM
mouse platelets [4] = assay: MEA in mouse blood activated with collagen; format: cell-based; conditions: 1 µg/mL collagen, 5 µM i[VREY]4, n = 6-8
Summary of the method: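 Blood came from mice with megakaryocyte-lineage Cxcl12 deletion (Pf4-Cre × Cxcl12 fl/fl, Apoe-/- background) or from Cxcl12 wt/wt controls. It was mixed with 1 µg/mL collagen with or without 5 µM test compound, and aggregation was measured by multiple electrode aggregometry (Multiplate), n=6-8 mice. Data are means ± SD.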

[5] = target: CXCL12 on human platelets (Homo sapiens, UniProt P48061); assay: Detection of CXCL12 on human platelets with anti-CXCL12 antibodies; format: cell-based; conditions: human blood, CXCL12 0.1 µg/mL or collagen 1 µg/mL
15N-labeled CXCL12 = 15N-labeled CXCL12 (Homo sapiens, UniProt P48061); assay: 15N HSQC NMR titration of CXCL12 with i[VREY]4; format: binding; conditions: 20 µM 15N-CXCL12, i[VREY]4 20, 40, 200 µM; 25 mM KPi pH 7.1; 25 °C
human platelets [6] = assay: i[VREY]4-biot binding and proximity ligation with CXCL12 on human platelets; format: cell-based; conditions: flow cytometry, resting vs collagen-activated, n = 6
human platelets [7] = assay: Platelet activation by PAC-1 and P-selectin staining, flow cytometry; format: cell-based; conditions: human blood, remibrutinib 0.1 µM 30 minutes at 37°C, CXCL12 0.1 μg/mL, CRP-XL 0.01 μg/mL, n = 6
CXCL12 = CXCL12 (Homo sapiens, UniProt P48061); conditions: read-out: KD of CXCL12 binding to CCL5; cited from earlier work

CC[C@H](C)[C@H](NC(=O)[C@H](Cc1ccc(O)cc1)NC(=O)[C@H](CCC(=O)O)NC(=O)[C@H](CCCNC(=N)N)NC(=O)[C@@H](NC(=O)[C@H](Cc1c[nH]c2ccccc12)NC(=O)[C@H](CCCCN)NC(=O)[C@H](CCCCN)NC(=O)[C@H](CCC(=O)O)NC(=O)CNC(=O)CON=C(C)CCCC(=O)NCCCC[C@@H]1NC(=O)[C@H](CCC(=O)O)NC(=O)[C@H](CCCCNC(=O)CCCC(C)=NOCC(=O)NCC(=O)N[C@@H](CCC(=O)O)C(=O)N[C@@H](CCCCN)C(=O)N[C@@H](CCCCN)C(=O)N[C@@H](Cc2c[nH]c3ccccc23)C(=O)N[C@H](C(=O)N[C@@H](CCCNC(=N)N)C(=O)N[C@@H](CCC(=O)O)C(=O)N[C@@H](Cc2ccc(O)cc2)C(=O)N[C@H](C(=O)N[C@@H](CC(N)=O)C(=O)N[C@@H](CO)C(=O)N[C@@H](CC(C)C)C(=O)N[C@@H](CCC(=O)O)C(=O)N[C@@H](CCSC)C(=O)N[C@@H](CO)C(=O)O)[C@@H](C)CC)C(C)C)NC(=O)[C@@H]2CCCN2C(=O)[C@H](CSC2CC(=O)N(CCCCCC(=O)NNC(=O)CCCC[C@@H]3SC[C@@H]4NC(=O)N[C@@H]43)C2=O)NC(=O)[C@H](CCCCNC(=O)CCCC(C)=NOCC(=O)NCC(=O)N[C@@H](CCC(=O)O)C(=O)N[C@@H](CCCCN)C(=O)N[C@@H](CCCCN)C(=O)N[C@@H](Cc2c[nH]c3ccccc23)C(=O)N[C@H](C(=O)N[C@@H](CCCNC(=N)N)C(=O)N[C@@H](CCC(=O)O)C(=O)N[C@@H](Cc2ccc(O)cc2)C(=O)N[C@H](C(=O)N[C@@H](CC(N)=O)C(=O)N[C@@H](CO)C(=O)N[C@@H](CC(C)C)C(=O)N[C@@H](CCC(=O)O)C(=O)N[C@@H](CCSC)C(=O)N[C@@H](CO)C(=O)O)[C@@H](C)CC)C(C)C)NC(=O)[C@H](CCCCN)NC(=O)[C@H](CCCCNC(=O)CCCC(C)=NOCC(=O)NCC(=O)N[C@@H](CCC(=O)O)C(=O)N[C@@H](CCCCN)C(=O)N[C@@H](CCCCN)C(=O)N[C@@H](Cc2c[nH]c3ccccc23)C(=O)N[C@H](C(=O)N[C@@H](CCCNC(=N)N)C(=O)N[C@@H](CCC(=O)O)C(=O)N[C@@H](Cc2ccc(O)cc2)C(=O)N[C@H](C(=O)N[C@@H](CC(N)=O)C(=O)N[C@@H](CO)C(=O)N[C@@H](CC(C)C)C(=O)N[C@@H](CCC(=O)O)C(=O)N[C@@H](CCSC)C(=O)N[C@@H](CO)C(=O)O)[C@@H](C)CC)C(C)C)NC(=O)[C@@H]2CCCN2C(=O)CNC1=O)C(C)C)C(=O)N[C@@H](CC(N)=O)C(=O)N[C@@H](CO)C(=O)N[C@@H](CC(C)C)C(=O)N[C@@H](CCC(=O)O)C(=O)N[C@@H](CCSC)C(=O)N[C@@H](CO)C(=O)O (some centres unmarked) [i[VREY]4-biot]
binding to the surface of unactivated mouse platelets (mouse platelets [1]; resting conditions, flow cytometry): No binding was observed | binding to the surface of mouse platelets, wild type vs CXCR4 knockout (mouse platelets [1]; resting or 10 µg/mL collagen, streptavidin-FITC flow cytometry, n = 3-5): required platelet activation and CXCR4 | Cmax [2]: 1970 ng/mL

CC[C@H](C)[C@H](NC(=O)[C@H](Cc1ccc(O)cc1)NC(=O)[C@H](CCC(=O)O)NC(=O)[C@H](CCCNC(=N)N)NC(=O)[C@@H](NC(=O)[C@H](Cc1c[nH]c2ccccc12)NC(=O)[C@H](CCCCN)NC(=O)[C@H](CCCCN)NC(=O)[C@H](CCC(=O)O)NC(=O)CNC(=O)CON=C(C)CCCC(=O)NCCCC[C@@H]1NC(=O)[C@H](CCC(=O)O)NC(=O)[C@H](CCCCNC(=O)CCCC(C)=NOCC(=O)NCC(=O)N[C@@H](CCC(=O)O)C(=O)N[C@@H](CCCCN)C(=O)N[C@@H](CCCCN)C(=O)N[C@@H](Cc2c[nH]c3ccccc23)C(=O)N[C@H](C(=O)N[C@@H](CCCNC(=N)N)C(=O)N[C@@H](CCC(=O)O)C(=O)N[C@@H](Cc2ccc(O)cc2)C(=O)N[C@H](C(=O)N[C@@H](CC(N)=O)C(=O)N[C@@H](CO)C(=O)N[C@@H](CC(C)C)C(=O)N[C@@H](CCC(=O)O)C(=O)N[C@@H](CCSC)C(=O)N[C@@H](CO)C(=O)O)[C@@H](C)CC)C(C)C)NC(=O)[C@@H]2CCCN2C(=O)[C@H](CSCC(N)=O)NC(=O)[C@H](CCCCNC(=O)CCCC(C)=NOCC(=O)NCC(=O)N[C@@H](CCC(=O)O)C(=O)N[C@@H](CCCCN)C(=O)N[C@@H](CCCCN)C(=O)N[C@@H](Cc2c[nH]c3ccccc23)C(=O)N[C@H](C(=O)N[C@@H](CCCNC(=N)N)C(=O)N[C@@H](CCC(=O)O)C(=O)N[C@@H](Cc2ccc(O)cc2)C(=O)N[C@H](C(=O)N[C@@H](CC(N)=O)C(=O)N[C@@H](CO)C(=O)N[C@@H](CC(C)C)C(=O)N[C@@H](CCC(=O)O)C(=O)N[C@@H](CCSC)C(=O)N[C@@H](CO)C(=O)O)[C@@H](C)CC)C(C)C)NC(=O)[C@H](CCCCN)NC(=O)[C@H](CCCCNC(=O)CCCC(C)=NOCC(=O)NCC(=O)N[C@@H](CCC(=O)O)C(=O)N[C@@H](CCCCN)C(=O)N[C@@H](CCCCN)C(=O)N[C@@H](Cc2c[nH]c3ccccc23)C(=O)N[C@H](C(=O)N[C@@H](CCCNC(=N)N)C(=O)N[C@@H](CCC(=O)O)C(=O)N[C@@H](Cc2ccc(O)cc2)C(=O)N[C@H](C(=O)N[C@@H](CC(N)=O)C(=O)N[C@@H](CO)C(=O)N[C@@H](CC(C)C)C(=O)N[C@@H](CCC(=O)O)C(=O)N[C@@H](CCSC)C(=O)N[C@@H](CO)C(=O)O)[C@@H](C)CC)C(C)C)NC(=O)[C@@H]2CCCN2C(=O)CNC1=O)C(C)C)C(=O)N[C@@H](CC(N)=O)C(=O)N[C@@H](CO)C(=O)N[C@@H](CC(C)C)C(=O)N[C@@H](CCC(=O)O)C(=O)N[C@@H](CCSC)C(=O)N[C@@H](CO)C(=O)O [i[VREY]4]
effect on internalization of CXCR4 after CXCL12 exposure (CXCR4): could not be reversed | effect on platelet aggregation induced by human plaque homogenate (human platelets [3]): inhibited | effect on collagen-induced platelet aggregation in blood from Cxcl12 wt/wt mice (mouse platelets [4]): diminished | effect on binding of anti-CXCL12 antibody clone #79018 to platelets ([5]; n = 8): diminished | effect on binding of anti-CXCL12 antibody K15C to platelets ([5]; n = 10): did not result in reduced binding of K15C | affinity of interaction with CXCL12 by HSQC NMR titration (15N-labeled CXCL12): in the micromolar range | change of i[VREY]4 binding to human platelets on activation with collagen (human platelets [6]): increased

C=CC(=O)N(C)CCOc1c(N)ncnc1-c1cc(F)cc(NC(=O)c2ccc(C3CC3)cc2F)c1C [remibrutinib]
effect on P-selectin expression and integrin αIIbβ3 activation by CRP-XL combined with CXCL12 (human platelets [7]): reversed

CCL5: recombinant human chemokine CCL5
Kd (CXCL12): 578 ± 61 nM

CXCL12: recombinant human chemokine CXCL12, platelet agonist
CXCL12 concentration that induced platelet aggregation (human platelets [3]; recombinant CXCL12 alone, n = 5-10): ≥ 100 ng/mL

c1ccc(CNCc2ccc(CN3CCCNCCNCCCNCC3)cc2)nc1 [AMD3465, reference compound]
effect on platelet aggregation induced by human plaque homogenate (human platelets [3]): reduced
